Data set [1] is described as follows: Inhibition of N-terminal GST-tagged recombinant human MKK3 […]/T193E mutant expressed in baculovirus infected Sf9 insect cells using STK-3-biotin as substrate at 5 uM preincubated for 30 mins followed by substrate/ATP addition measured after 90 mins by TR-FRET assay relative to control. To be noted: time 120.0 min. In a few lines:
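GST-tagged MKK3 S189E/T193E (MKK3E), glutathione-purified from baculovirus-infected Sf9 cells, was used at 100 nM. It was preincubated 30 min at room temperature with compound, then 1 µM ATP and 1 µM STK-3-biotin peptide were added and reacted at least 90 min at 30 °C. Reactions were stopped with Eu-antibody and streptavidin-XL665, and HTRF was read as the 665/620 nm ratio.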

The target in data set [2] is Death-associated protein kinase 3 (Homo sapiens) (UniProt O43293). As to the kind of experiment: Displacement of Eu-Streptavidin from human DAPK3 by TR-FRET assay. In short, it runs like this: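 Human DAPK3, biotinylated in vivo during expression, tested in a TR-FRET assay measuring competitive displacement of a generic ATP-competitive fluorescent tracer. Compound tested at a single concentration of 1 µM. Displacement is relative to vehicle: DMSO sets 0 % and a reference inhibitor specific to the kinase sets 100 %.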
Chain of Death-associated protein kinase 3 (Homo sapiens) (O43293 whole entry, looked up): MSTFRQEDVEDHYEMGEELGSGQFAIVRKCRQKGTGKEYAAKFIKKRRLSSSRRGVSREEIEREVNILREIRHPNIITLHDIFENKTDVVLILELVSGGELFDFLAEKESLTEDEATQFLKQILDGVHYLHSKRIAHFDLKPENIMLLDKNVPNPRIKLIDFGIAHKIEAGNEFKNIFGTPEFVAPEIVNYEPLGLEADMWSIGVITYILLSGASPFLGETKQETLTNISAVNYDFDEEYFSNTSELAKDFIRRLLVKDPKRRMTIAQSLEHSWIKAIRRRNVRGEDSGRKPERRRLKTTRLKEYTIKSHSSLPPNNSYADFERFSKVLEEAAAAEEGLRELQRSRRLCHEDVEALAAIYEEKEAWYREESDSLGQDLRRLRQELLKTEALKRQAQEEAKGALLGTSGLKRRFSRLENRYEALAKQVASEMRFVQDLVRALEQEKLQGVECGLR

The target of data set [3] is T1, Dual specificity mitogen-activated protein kinase kinase 3 (Homo sapiens, UniProt P46734).
T1 sequence (P46734 whole entry): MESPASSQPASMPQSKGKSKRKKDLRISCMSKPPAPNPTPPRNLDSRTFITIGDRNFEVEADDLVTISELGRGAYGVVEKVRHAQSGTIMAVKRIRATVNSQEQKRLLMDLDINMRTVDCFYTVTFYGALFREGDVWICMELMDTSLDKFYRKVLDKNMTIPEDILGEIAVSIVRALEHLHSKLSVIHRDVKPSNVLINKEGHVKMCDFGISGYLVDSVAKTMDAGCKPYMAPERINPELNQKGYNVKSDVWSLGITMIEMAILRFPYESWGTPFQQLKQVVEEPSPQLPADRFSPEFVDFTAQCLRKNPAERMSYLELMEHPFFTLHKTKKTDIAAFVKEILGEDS
The data set can be described thus: Displacement of tracer K-9 from C-terminal NanoLuc fused full-length MKK3 (unknown origin) transfected in HEK293T cells by BRET assay. It counts as cell-based. In a few lines: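 HEK293T cells in DMEM with 10 % FBS were transiently transfected with full-length wild-type MKK3 carrying a C-terminal NanoLuc fusion and cultured 48 h at 37 °C. The cells were then resuspended in Opti-MEM at 2×10^5 cells/mL. Tracer K-9 was added at 1.0 μM final with compound dilutions (2 % DMSO final) for 2 h. After NanoLuc substrate plus extracellular inhibitor, emissions at 460 and 610 nm were read as mBRET, normalized, and fitted to give IC50.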

The nature of data set [4]: Aqueous solubility of compound. As to conditions: water (aqueous). It counts as physicochemical.

In brackets after ≈: the same amount, converted by molar mass. Activity calls are given as the source filed them. No cut-off for these calls is given here.

As for `CC(C)(C)n1nc(-c2cccc(C#N)c2)c2c(N)ncnc21`, the inhibition result in data set [1] was “inactive”. Turning to `CC(C)(C)n1nc(-c2cc(F)c(O)c(F)c2)c2c(N)ncnc21`, the Activity in data set [2] was greater than 80%. In addition, the inhibition in data set [1] is 44.9%. In addition, the IC50 in data set [3] amounted to 145 µM.

Take `CC(C)(C)n1nc(-c2ccc3ncccc3c2)c2c(N)ncnc21`: the inhibition in data set [1] was found to be 28.2%.

Consider `CC(C)(C)n1nc(-c2ccc(S(=O)(=O)NC3CC3)cc2)c2c(N)ncnc21`, for which the inhibition in data set [1] came out at 12.6%. Still for that read-out and setting: then `CC(C)(C)n1nc(-c2cccc3cn[nH]c23)c2c(N)ncnc21`, with “inactive”. Same read-out and setting: next, `CC(C)(C)n1nc(-c2ccccc2F)c2c(N)ncnc21`: 37.4%.

Regarding `CC(C)n1nc(-c2cc3cc(O)ccc3[nH]2)c2c(N)ncnc21`, in data set [2], the result was Active. Also, the concentration in solution in data set [4] (solubility) came to 6 µg/mL (≈ 19.5 µM). With `CC(C)(C)n1nc(-c2ccc(N)c3ccccc23)c2c(N)ncnc21`, the inhibition in data set [1] amounted to 54.8%. For `CC(C)(C)n1nc(-c2cccc(Cl)c2)c2c(N)ncnc21`, the inhibition in data set [1] was 19.8%.

Take `CC(C)(C)n1nc(-c2cccc3cnccc23)c2c(N)ncnc21`: in data set [1], the inhibition is 12.4%. With `CC(C)(C)n1nc(-c2cccc(C(=O)NC3CC3)c2)c2c(N)ncnc21`, in data set [1], the inhibition was 7.1%. For the compound `CC(C)(C)n1nc(-c2ccc(F)c(C(=O)NCCO)c2)c2c(N)ncnc21`, in data set [1], the inhibition was determined as 5.2%. On to `CC(C)(C)n1nc(-c2cccc(Cl)c2F)c2c(N)ncnc21`, for which, in data set [1], the inhibition came to 35.2%. On the same count and under the same terms, next, `CC(C)(C)n1nc(-c2ccc(F)c(Cl)c2)c2c(N)ncnc21`: 39.3%; `CC(C)(C)n1nc(-c2ccc(F)c(C#N)c2)c2c(N)ncnc21`: 35.6%; `CC(C)(C)n1nc(-c2ccc3[nH]ccc3c2)c2c(N)ncnc21`: 58.2%. On the same count and under the same terms, next, `CC(C)(C)n1nc(-c2ccnc3ccccc23)c2c(N)ncnc21`: 3.4%.

Regarding `CC(C)(C)n1nc(-c2ccccc2)c2c(N)ncnc21`, the inhibition in data set [1] was 34.8%. Same read-out and setting: next, `CC(C)(C)n1nc(-c2cc(Cl)cc(Cl)c2)c2c(N)ncnc21`: 23.4%; `CC(C)NC(=O)c1ccc(-c2nn(C(C)(C)C)c3ncnc(N)c23)cc1`: 26.4%.
